# Rows were chosen to be rich in hits. Some 1.8% of all compounds tested hit in one or more screens of this group.
# Gli-Sufu block – Gli-Sufu pathway antagonists, primary screen, luciferase luminescence, Sufu-KO-LIGHT cells, uHTS. Sufu-KO-LIGHT fibroblasts, Gli luciferase reporter luminescence. inhibition, % at 5 µM. 340,000 compounds, 0.74% hits;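 active means inhibition above about 55%, limit read from the data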;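 further: 0% = DMSO-treated cells and 100% = wells with medium but no cells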
# 697 NFkB inh – inhibitors of PMA/ionomycin-induced NF-kB reporter, 697 cells, primary screen, B-cell NF-kB inhibitor project, cell-based, luminescence, uHTS; AID 435022, 2010; 330,000 compounds, 0.33% hits; inhibition, % at 4 µM; 697 B-cell NF-kB luciferase reporter, 16 h; in the data active means inhibition above about 35%
# Hep lipid drop – inhibitors of hepatocyte lipid droplet formation, primary screen, imaging, high-throughput imaging, BODIPY stain. 240,000 compounds, 0.4% hits. AML12 mouse hepatocytes, oleate lipid droplets. inhibition, % at 6.5 µM;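 active means lipid droplet intensity inhibited by at least 50%, with more than 500 cells counted; inconclusive means wells with under 300 cells, treated as cytotoxic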
#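 material = mouse AML12 hepatocyte cell line, fixed after treatment | also added = 100 µM oleic acid challenge | doses = compound at 6.5 µM only | schedule = overnight exposure | technique = Image-based BODIPY and DAPI two-channel analysis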
# Jurkat NFkB inh – inhibitors of induced NF-kB luciferase reporter, primary screen, TCR NF-kB activation inhibitor project, cell-based, luminescence, uHTS; inhibition, % at 4 µM; 330,000 compounds, 0.53% hits; Jurkat, PMA/ionomycin-induced NF-kB luciferase reporter; AID 435003, 2010; in the data active means inhibition above about 50%
# H9c2 TAG inh – inhibitors of triacylglycerol accumulation, primary screen, cell-based, uHTS, fluorescence, H9c2 | 230,000 compounds, 0.66% hits | inhibition, % at 12.5 µM | H9c2 cells, Nile Red lipid (TAG) fluorescence; cells loaded with 200 µM oleic acid;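 active means pattern-corrected inhibition of lipid staining of at least 50% with the nuclear-stain viability signal not falling by more than 50%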;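 further: 0% = DMSO wells and 100% = triacsin C control wells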
# hiPSC survival – enhancers of single-cell hiPSC survival, primary screen, ATPlite luminescence. 100% = ROCK inhibitor wells, 0% = DMSO. survival enhancement, % at 20 µM. 360,000 compounds, 0.044% hits. AID 602274, 2012; in the data active means survival enhancement above about 18%;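 further: cells exposed to compounds for 16 hours before the ATP read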
# Gli antag conf – Gli-SUFU pathway antagonists, confirmation, single concentration, luciferase luminescence, Sufu-KO-LIGHT cells. 2,500 compounds, 40% hits. Gli luciferase reporter. inhibition, % at 5 µM. shares compounds with Gli-Sufu block;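 active means mean inhibition at 5 µM reaching about 45%, limit read from the data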;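 further: plate controls were DMSO-treated cells for no effect and wells lacking cells for full effect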
# SufuKO cytotox – cytotoxicity in Sufu-KO-LIGHT cells, confirmation, cytotoxicity control for Gli-SUFU antagonist project, cell-based, ATP luminescence, single concentration. 2,500 compounds, 32% hits. AID 651994, 2013. cytotoxicity, % at 5 µM. shares compounds with Gli-Sufu block;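 active means mean cytotoxicity at 5 µM above about 25%, limit read from the data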;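 further: cells exposed to compound overnight for roughly 16 to 18 hours; plate controls were DMSO wells with cells for no effect and medium without cells for full effect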
# Wnt3a cs – Wnt3a reporter signal inhibition, confirmation, counter-screen for Gli-SUFU antagonist project, Wnt-LIGHT cells, luminescence, single concentration; Wnt3a-driven luciferase reporter; inhibition, % at 6.25 µM; 2,500 compounds, 20% hits; AID 651995, 2013; shares compounds with Gli-Sufu block;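 active means mean inhibition above about 25%, limit read from the data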
# * marks the source's active call; other numbers are inactive results; ? = inconclusive; nt = no result given.
SMILES,Gli-Sufu block,697 NFkB inh,Hep lipid drop,Jurkat NFkB inh,H9c2 TAG inh,hiPSC survival,Gli antag conf,SufuKO cytotox,Wnt3a cs
C/C(=N\Nc1cc(N2CCCCC2)nc(C)n1)c1ccc(Br)cc1,79*,-50,-11,14,13,0,52*,45*,22
Cc1ccc(N2CC(C(=O)Nc3nc4ccc(S(C)(=O)=O)cc4s3)CC2=O)cc1C (stereo not drawn),51,8,0,5,nt,0,19,13,-43
CC(OC(=O)c1cccc(-n2cnnn2)c1)C(=O)Nc1ccc(F)cc1 (stereo not drawn),50,-23,-6,7,-24,0,25,10,6
O=C(Oc1ccccc1N1C(=O)C2CC=CCC2C1=O)c1ccc(Br)cc1 (stereo not drawn),52,-15,-5,-3,nt,0,17,11,-16
COc1cc(C)c(CN2CCC(n3nccc3NC(=O)C3CCOC3)CC2)cc1C (stereo not drawn),59*,-4,-13,-25,nt,-1,14,7,-13
COc1cccc(-c2nc(CS(=O)(=O)CC(=O)NCCN3CCOCC3)c(C)o2)c1,77*,-5,-7,7,nt,0,21,-1,-6
O=C(NNC(=O)C1CC=CCC1C(=O)O)c1ccc(Cl)cc1 (stereo not drawn),4,9,-2,5,nt,-1,nt,nt,nt
COc1cc(OC)cc(C(=O)Nc2ccccc2C(=O)NCc2cccnc2)c1,-7,20,-10,-4,nt,-1,nt,nt,nt
CS(=O)(=O)c1ccc(C(=O)NCCN2C(=O)S/C(=C\c3cccnc3)C2=O)cc1[N+](=O)[O-],-1,-78,-57,18,17,1,nt,nt,nt
CC(C)[C@H]1COCCS(=O)(=O)N1Cc1ccccc1-c1cccc2c1oc1ccccc12,93*,5,nt,nt,2,-3,24,7,-40
COCCN(Cc1cc2c(C)cc(C)cc2nc1Cl)C(=O)c1ccccc1F,58*,-14,36,0,-57,0,26,15,-27
Cc1ccnc(NC(=O)c2cccc(NC(=O)Cc3ccccc3)c2)c1,95*,10,-2,-12,17,1,3,25*,-16
O=C(Nc1cccc2ncccc12)c1ccc(F)cc1,-5,-12,2,14,nt,-1,nt,nt,nt
Cc1cc(NC(=O)CSc2nc3cc(C)c(C)cc3cc2C)no1,5,2,1,13,nt,0,nt,nt,nt
Cc1nc2sccn2c1-c1csc(NCc2ccccc2)n1,56*,-41,nt,19,nt,-1,50*,22,16
COc1ccc(C2CC(c3cccc(C(F)(F)F)c3)=NN2c2ccc(S(N)(=O)=O)cc2)cc1 (stereo not drawn),11,16,nt,nt,-6,-1,nt,nt,nt
Cc1csc(NC(=O)c2ccc(OCC3CCCO3)cc2)n1 (stereo not drawn),-68,29,-7,-80,9,-1,nt,nt,nt
COCCCNC(=O)/C(C#N)=C/c1cc(C)[nH]c1C,57*,4,1,8,-7,-1,17,6,-1
Cc1[nH]c(C)c(S(=O)(=O)NCc2ccccc2Cl)c1C(=O)N1CCCC1,58*,-8,11,-6,nt,0,15,7,-2
Cc1ccc(N2CC(C)Cn3c2nc2c3c(=O)n(CC(=O)OCc3ccccc3)c(=O)n2C)cc1C (stereo not drawn),57*,-18,-15,-6,nt,-3,38,17,-37
CN(C)C1=NC[C@H](Cc2ccccc2)N1CCCC1CCCC1,56*,-11,nt,24,14,-2,44,31*,13
O=S1(=O)CCN(Cc2ccncc2)CC1,nt,nt,nt,nt,4,3,nt,nt,nt
CCn1c(=O)cc(SCC(=O)N2CCN(Cc3ccc4c(c3)OCO4)CC2)c2ccccc21,16,30,nt,9,nt,1,nt,nt,nt
O=C(C[C@@H]1C/C=C\C[C@H](NC(=O)OCC2c3ccccc3-c3ccccc32)C(=O)O[C@H](c2ccccc2)CNC1=O)NCCO,54,-11,nt,1,-37,-1,59*,34*,-71
COc1ccc(S(=O)(=O)N(CC(=O)NCc2cccnc2)c2ccc(C)cc2)cc1OC,-1,2,10,3,nt,1,nt,nt,nt
SMILES,Gli-Sufu block,697 NFkB inh,Hep lipid drop,Jurkat NFkB inh,H9c2 TAG inh,hiPSC survival,Gli antag conf,SufuKO cytotox,Wnt3a cs
COc1ccc(/C=N/Nc2nnc(-c3ncc[nH]3)c3ccccc23)cc1,-35,-7,nt,-71,nt,0,nt,nt,nt
Cc1c(C(=O)N2CCN(c3ccccc3)CC2)oc2c1C(=O)CC(C)(C)C2,8,22,-21,5,-13,0,nt,nt,nt
COc1ccc(/C=N\NC(=O)c2c(C)nc3ccc(Br)cn23)cc1,61*,10,nt,44,nt,-2,50*,48*,-30
CCNc1nc(OC)nc(N(OC)S(=O)(=O)c2ccc(C)cc2)n1,53,-22,-23,-8,nt,0,24,5,-22
Cc1nc2ncnn2c(N2CCN(S(=O)(=O)c3ccc(Br)cc3)CC2)c1C,57*,-46,21,32,-19,3,33,1,1
CN1CCN(NC(=O)c2ccc(Cl)s2)CC1,52,13,4,4,-1,-1,14,0,15
O=C(O)CC1c2ccccc2C=Cc2ccccc21,-3,0,nt,4,4,-3,nt,nt,nt
COc1ccc(CNC(=O)C(=O)NCC2CCCN2S(=O)(=O)c2cccs2)cc1 (stereo not drawn),-4,-55,nt,-47,9,0,nt,nt,nt
COC(=O)c1cc(C(=O)Nc2nnc(C3CC3)s2)cc([N+](=O)[O-])c1,14,-36,-2,-3,nt,2,nt,nt,nt
CCN(CC)C(=O)C1CCN(Cc2ccc(OCc3ccccc3)c(OC)c2)CC1,19,10,31,-15,nt,0,nt,nt,nt
O=C(Nc1ccccc1Cc1ccccc1)c1ccccc1NS(=O)(=O)c1ccc(Cl)s1,59*,2,-41,12,nt,0,63*,30*,57*
O=C(O)C1(S(=O)(=O)CCC(F)=C(F)F)CC1,7,14,42,8,11,0,nt,nt,nt
Cc1cc(C(=O)COC(=O)Cc2n[nH]c(=O)c3ccccc23)c(C)n1-c1ccc2c(c1)OCO2,-3,-39,-7,-1,nt,0,nt,nt,nt
O=C(Cc1ccccc1F)Nc1nc2ccccc2[nH]1,67*,-32,18,-23,-9,-1,12,8,-34
CC1=NCCN1S(=O)(=O)c1cc(Cl)ccc1Cl,56*,2,nt,1,7,-3,23,17,-3
